Data set [1] concerns Leishmania donovani. Nature of the data set: Antileishmanial activity against promastigotes of Leishmania donovani MHOM/IN/80/DD8 after 72 hrs by MTT assay. The class given is functional, organism-based. The settings on record: MHOM/IN/80/DD8, 72 h. A digest of the protocol:
(§1)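 Cultured L. donovani promastigotes (strain […]) were exposed to the compounds. Viability was read by a modified MTT assay, in which formazan output tracks metabolically active cells. The concentration that cut growth by 50% (IC50) was found by graphic interpolation.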

A short description of data set [2]: Antioxidant activity of the compound assessed as DPPH radical scavenging after 30 mins by spectrophotometric analysis. The format is physicochemical. Summed up:
(§2)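 DPPH radical scavenging assay. The control contained all reagents except the test compound. % scavenging = [(A control − A sample)/[…]] × 100, taken from absorbance readings.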
A general note: The DPPH test is a chemical assay of radical scavenging.

Data set [3] relates to HeLa. The data set is described as follows: Cytotoxicity against human HeLa cells assessed as cell viability at 100 ug/ml by microscopic analysis. The format is cell-based. Summed up:
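HeLa cells were treated at 100 μg/mL and assessed by the MTT method. Cells were also viewed under a microscope at 10X magnification.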

The nature of data set [4]: Antioxidant activity assessed as ABTS radical scavenging activity by TEAC assay. The format is physicochemical.
Data set [5] in a line: Antioxidant activity of the compound. The class given is physicochemical. A digest of the protocol:
as §2

The subject of data set [6] is Leishmania major. Nature of the data set: Antileishmanial activity against promastigotes of Leishmania major MHOM/IL/67/LRC-L43 assessed as parasite growth inhibition after 24 hrs by uranyl acetate/ magnesium uranyl acetate/lead citrate staining-based electron microscopic analysis. The class given is functional, organism-based. The settings on record: MHOM/IL/67/LRC-L43, 24 h.

In data set [7] the test system is Leishmania donovani. The data set is described as follows: Antileishmanial activity against promastigotes of Leishmania donovani assessed as parasite growth inhibition. The format is functional, organism-based. A digest of the protocol:
as §1

The test system of data set [8] is Leishmania major. The data set is described as follows: Antileishmanial activity against stationary-phase promastigotes of Leishmania major MRHO/IR/75/ER assessed as parasite growth inhibition after 48 hrs by Neubar chamber method. The format is functional, organism-based.

Converted amounts (≈) assume the structure as drawn.

In the case of `O=C(CC(c1ccc(O)c(O)c1)c1c[nH]c2ccccc12)c1c(O)c2ccccc2oc1=O` (configuration not stated), the IC50 – broadly, the midpoint of a concentration-inhibition curve – in data set [1] stood at 231 µg/mL (≈ 523 µM); in data set [2], 71.08 µg/mL (≈ 161 µM). `O=C(CC(c1ccc(F)cc1)c1c[nH]c2ccccc12)c1c(O)c2ccccc2oc1=O` (configuration not stated): the IC50 in data set [1] was 156 µg/mL (≈ 364 µM); in data set [2], 47.35 µg/mL (≈ 111 µM). For `O=C(CC(c1ccc(O)cc1)c1c[nH]c2ccccc12)c1c(O)c2ccccc2oc1=O` (configuration not stated), the IC50 in data set [1] amounted to 288 µg/mL (≈ 676 µM); in data set [2], 58.91 µg/mL (≈ 138 µM). In the case of `O=C(CC(c1c(Cl)cccc1Cl)c1c[nH]c2ccccc12)c1c(O)c2ccccc2oc1=O` (configuration not stated), the IC50 came to 95 µg/mL (≈ 199 µM) in data set [1] and 13.49 µg/mL (≈ 28.2 µM) in data set [2]. Further, in data set [3], the Activity entry is reported as “Non-toxic”. For the molecule `O=C(CC(c1ccccc1Cl)c1c[nH]c2ccccc12)c1c(O)c2ccccc2oc1=O` (configuration not stated), the IC50 amounted to 102 µg/mL (≈ 230 µM) in data set [1] and 39.62 µg/mL (≈ 89.3 µM) in data set [2]. The like results for `COc1ccc(C(CC(=O)c2c(O)c3ccccc3oc2=O)c2c[nH]c3ccccc23)c(OC)c1` (configuration not stated) were, in that order, 250 µg/mL (≈ 531 µM) and 13.24 µg/mL (≈ 28.2 µM). Take `O=C(CC(c1ccc(Cl)cc1)c1c[nH]c2ccccc12)c1c(O)c2ccccc2oc1=O` (configuration not stated): the IC50 in data set [1] came to 125 µg/mL (≈ 282 µM); in data set [2], 46.35 µg/mL (≈ 104 µM). The corresponding values for `COc1ccc(OC)c(C(CC(=O)c2c(O)c3ccccc3oc2=O)c2c[nH]c3ccccc23)c1` (configuration not stated) are 99 µg/mL (≈ 211 µM) and 19.02 µg/mL (≈ 40.5 µM).

As to `N#Cc1ccc(C(CC(=O)c2c(O)c3ccccc3oc2=O)c2c[nH]c3ccccc23)cc1` (configuration not stated), the IC50 in data set [1] was found to be 102 µg/mL (≈ 234 µM); in data set [2], 13.74 µg/mL (≈ 31.6 µM). Take `O=c1oc2ccccc2cc1C1=Nn2c(nnc2-c2ccccc2)SC1`: the IC50 in data set [4] was determined as 39.9 µg/mL (≈ 111 µM). As to `COc1ccc(C(CC(=O)c2c(O)c3ccccc3oc2=O)c2c[nH]c3ccccc23)cc1` (configuration not stated), the IC50 amounted to 174 µg/mL (≈ 396 µM) in data set [1] and 16.21 µg/mL (≈ 36.9 µM) in data set [2]. The corresponding values for `O=C(CC(c1ccccc1)c1c[nH]c2ccccc12)c1c(O)c2ccccc2oc1=O` (configuration not stated) are 95.5 µg/mL (≈ 233 µM) and 12.4 µg/mL (≈ 30.3 µM). The corresponding values for `COc1ccc(C(CC(=O)c2c(O)c3ccccc3oc2=O)c2c[nH]c3ccccc23)cc1OC` (configuration not stated) are 212 µg/mL (≈ 452 µM) and 63.16 µg/mL (≈ 135 µM). Regarding `O=C1O[C@H]([C@@H](O)CO)C(O)=C1O` [ASCORBIC ACID], the IC50 in data set [2] was 12.8 µg/mL (≈ 72.7 µM). In data set [5], `O=C(/C=C/c1ccc(O)c(O)c1)c1ccc(O)cc1O` [BUTEIN] yielded an IC50 of 3.3 µg/mL (≈ 12.1 µM). On to `Cc1cc(C(C)(C)C)c(O)c(C(C)(C)C)c1` [BUTYLATED HYDROXYTOLUENE], for which the IC50 in data set [2] turned out to be 16.5 µg/mL (≈ 74.9 µM). For the molecule `C=CC(C)(C)c1cc(/C=C/C(=O)c2ccc(O)cc2)c(OC)cc1O` [LICOAGROCHACONE A], the IC50 in data set [6] is 2.5 µg/mL (≈ 7.39 µM); in data set [7], 2.7 µM.

Take `CC(C)=CCC/C(C)=C/CC/C(C)=C/COc1ccc2ccc(=O)oc2c1` [UMBELLIPRENIN]: in data set [8], the IC50 stood at 13.3 µM.
